# Molecular target: T1, D(2) dopamine receptor (Rattus norvegicus, UniProt P61169)
# Experiment: Binding affinity against dopamine receptor D2 from rat striatal homogenates, using [3H]YM-09151-2 as radioligand
# Method in brief: (§1)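 Competition binding with rat striatal homogenates in Tris-HCl, pH 7.4, containing 150 mM NaCl at 30 °C. […] Nonspecific binding was defined by (+)-butaclamol. Six or more concentrations bracketing the IC50 were run in duplicate, with three replications. IC50 values came from curve fitting.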
# T1 sequence (P61169 whole entry): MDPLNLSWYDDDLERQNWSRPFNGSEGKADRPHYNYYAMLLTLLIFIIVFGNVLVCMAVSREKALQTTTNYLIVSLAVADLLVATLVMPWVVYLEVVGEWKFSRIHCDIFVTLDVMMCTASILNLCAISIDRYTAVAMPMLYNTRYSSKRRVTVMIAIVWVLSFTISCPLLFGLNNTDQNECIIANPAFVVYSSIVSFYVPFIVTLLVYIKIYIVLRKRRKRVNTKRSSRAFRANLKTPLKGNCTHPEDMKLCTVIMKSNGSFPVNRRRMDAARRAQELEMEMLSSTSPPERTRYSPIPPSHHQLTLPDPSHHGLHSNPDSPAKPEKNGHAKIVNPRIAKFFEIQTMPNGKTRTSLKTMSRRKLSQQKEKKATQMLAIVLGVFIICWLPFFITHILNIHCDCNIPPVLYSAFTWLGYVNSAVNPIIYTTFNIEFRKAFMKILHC
row,IC50,Compound
1,10 µM,CNC1Cc2cc(Cl)c(O)cc2C(c2ccccc2)C1 (trans isomer)

# Molecular target: T1, D(2) dopamine receptor
# Experiment: Binding affinity against dopamine receptor D2 from rat striatal homogenates using [3H]YM-09151-2
# Method in brief: as §1
row,Compound,IC50
1,C=CCN(CC=C)C1Cc2ccccc2C(c2ccccc2)C1 (configuration not stated),4 µM
2,NC1Cc2cc(O)c(O)cc2C(c2ccccc2)C1 (cis isomer) [listing 1 of 2 here],> 10 µM
3,NC1Cc2cc(O)c(O)cc2C(c2ccccc2)C1 (trans isomer) [listing 1 of 2 here],> 30 µM
4,NC1Cc2ccccc2C(c2ccccc2)C1 (trans isomer),> 10 µM

# Next, values leading:
row,IC50,Compound
1,4.13 µM,CN(C)[C@H]1Cc2cc(Cl)c(O)cc2[C@H](c2ccccc2)C1
2,> 5 µM,CN(C)C1Cc2cc(O)c(O)cc2C(c2ccccc2)C1 (cis isomer) [listing 1 of 2 here]
3,6 µM,C=CCNC1Cc2ccccc2C(c2ccccc2)C1 (trans isomer)
4,> 5 µM,CN(C)C1Cc2cc(O)c(O)cc2C(c2ccccc2)C1 (trans isomer) [listing 1 of 2 here]

# Molecular target: T2, D(1A) dopamine receptor (Rattus norvegicus, UniProt P18901)
# T2 sequence (P18901 whole entry): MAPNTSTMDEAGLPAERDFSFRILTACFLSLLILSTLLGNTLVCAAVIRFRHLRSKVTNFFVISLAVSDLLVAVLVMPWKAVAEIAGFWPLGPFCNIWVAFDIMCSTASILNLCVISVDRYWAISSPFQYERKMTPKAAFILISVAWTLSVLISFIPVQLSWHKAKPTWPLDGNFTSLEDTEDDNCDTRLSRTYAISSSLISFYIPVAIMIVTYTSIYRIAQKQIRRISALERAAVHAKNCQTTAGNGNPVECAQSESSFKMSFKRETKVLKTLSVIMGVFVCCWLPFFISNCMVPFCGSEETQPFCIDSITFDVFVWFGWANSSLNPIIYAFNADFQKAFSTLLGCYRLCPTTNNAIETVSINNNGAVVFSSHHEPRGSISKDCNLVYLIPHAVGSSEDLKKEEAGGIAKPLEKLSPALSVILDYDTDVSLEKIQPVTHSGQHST
# Experiment: Binding affinity against dopamine receptor D1 from rat striatal homogenates, using [3H]SCH-23,390 as radioligand
# Method in brief: (§2)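 Competition binding with rat striatal homogenates in Tris-HCl, pH 7.4, with 150 mM NaCl at 30 °C. […] Nonspecific binding was defined by 0.3 μM cis-(Z)-flupenthixol. Six or more concentrations bracketing the IC50 were run in duplicate, with three replications. IC50 values came from curve fitting.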
row,IC50,Compound
1,1.89 µM,CN(C)[C@H]1Cc2cc(Cl)c(O)cc2[C@H](c2ccccc2)C1
2,0.849 µM,CNC1Cc2cc(Cl)c(O)cc2C(c2ccccc2)C1 (trans isomer)

# Molecular target: T2, D(1A) dopamine receptor
# Experiment: Binding affinity against dopamine receptor D1 from rat striatal homogenates, using [3H]SCH-23390 as radioligand.
# Method in brief: as §2
row,Compound,IC50
1,C=CCN(CC=C)C1Cc2ccccc2C(c2ccccc2)C1 (configuration not stated),10 µM
2,NC1Cc2cc(O)c(O)cc2C(c2ccccc2)C1 (cis isomer) [listing 1 of 2 here],> 30 µM
3,NC1Cc2cc(O)c(O)cc2C(c2ccccc2)C1 (trans isomer) [listing 1 of 2 here],> 30 µM
4,NC1Cc2ccccc2C(c2ccccc2)C1 (trans isomer),> 10 µM

# Further lines, results first:
row,IC50,Compound
1,> 1 µM,CN(C)C1Cc2cc(O)c(O)cc2C(c2ccccc2)C1 (cis isomer) [listing 1 of 2 here]
2,10 µM,C=CCNC1Cc2ccccc2C(c2ccccc2)C1 (trans isomer)
3,> 10 µM,CN(C)C1Cc2cc(O)c(O)cc2C(c2ccccc2)C1 (trans isomer) [listing 1 of 2 here]

# Molecular target: Tyrosine 3-monooxygenase (Rattus norvegicus) (UniProt P04177)
# Sequence (P04177 whole entry): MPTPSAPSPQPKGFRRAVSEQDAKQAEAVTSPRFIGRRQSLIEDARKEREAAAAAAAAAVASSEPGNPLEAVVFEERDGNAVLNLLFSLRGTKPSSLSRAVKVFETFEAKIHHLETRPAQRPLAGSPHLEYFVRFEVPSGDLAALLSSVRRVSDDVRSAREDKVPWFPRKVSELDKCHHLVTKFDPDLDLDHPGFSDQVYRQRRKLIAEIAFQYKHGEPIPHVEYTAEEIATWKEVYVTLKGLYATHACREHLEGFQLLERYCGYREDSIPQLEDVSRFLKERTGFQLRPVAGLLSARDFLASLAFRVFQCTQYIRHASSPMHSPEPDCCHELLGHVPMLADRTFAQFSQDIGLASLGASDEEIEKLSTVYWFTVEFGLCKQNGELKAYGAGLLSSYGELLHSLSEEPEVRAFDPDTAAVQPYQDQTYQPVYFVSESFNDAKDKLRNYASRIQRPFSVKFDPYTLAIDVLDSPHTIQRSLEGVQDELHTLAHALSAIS
# Experiment: Tyrosine hydroxylase activity at 0.1 uM in rat striatal minces
# Assay type: functional
row,Compound,Control
1,C=CCN(CC=C)C1Cc2ccccc2C(c2ccccc2)C1 (configuration not stated),104%
2,CN(C)C1Cc2ccccc2C(c2ccccc2)C1 (configuration not stated),101%
3,NC1Cc2cc(O)c(O)cc2C(c2ccccc2)C1 (cis isomer) [listing 2 of 2 here],95%
4,NC1Cc2ccccc2C(c2ccccc2)C1 (trans isomer),86%
5,CNC1Cc2cc(Cl)c(O)cc2C(c2ccccc2)C1 (trans isomer),99%

# Further lines, results first:
row,Control,Compound
1,72%,C=CCN(C)C1Cc2ccccc2C(c2ccccc2)C1 (configuration not stated)
2,111%,CN(C)[C@H]1CCc2ccccc2[C@H]1c1ccccc1
3,94%,CN(C)C1Cc2cc(Cl)c(O)cc2C(c2ccccc2)C1 (cis isomer)
4,100%,CN(C)C1Cc2cc(O)c(O)cc2C(c2ccccc2)C1 (cis isomer) [listing 2 of 2 here]
5,102%,C=CCNC1Cc2ccccc2C(c2ccccc2)C1 (trans isomer)
6,95%,CCN(CC)C1Cc2ccccc2C(c2ccccc2)C1 (trans isomer)

# Molecular target: Tyrosine 3-monooxygenase (Rattus norvegicus) (UniProt P04177)
# Experiment: Tyrosine hydroxylase activity at 0.1 uM in rat striatal minces; effect blocked by BMY-14802
# Assay type: functional
row,Control,Compound
1,128%,CN(C)[C@H]1Cc2cc(Cl)c(O)cc2[C@H](c2ccccc2)C1

# Molecular target: Tyrosine 3-monooxygenase (Rattus norvegicus) (UniProt P04177)
# Experiment: Tyrosine hydroxylase activity at 0.1 uM in rat striatal minces; effect not blocked bt BMY-14802
# Assay type: functional
row,Control,Compound
1,71%,NC1Cc2cc(O)c(O)cc2C(c2ccccc2)C1 (trans isomer) [listing 2 of 2 here]

# Molecular target: Tyrosine 3-monooxygenase (Rattus norvegicus) (UniProt P04177)
# Experiment: Tyrosine hydroxylase activity at 0.1 uM in rat striatal minces; effect not blocked by BMY-14802
# Assay type: functional
row,Control,Compound
1,75%,CN(C)C1Cc2cc(O)c(O)cc2C(c2ccccc2)C1 (trans isomer) [listing 2 of 2 here]
